Here are results for 12 molecules from ChEMBL document CHEMBL5055684, “Into Deep Water: Optimizing BCL6 Inhibitors by Growing into a Solvated Pocket” (J Med Chem, 2021).

Broadly, the fraction unbound is the share of the substance not bound to proteins or other matrix. In general, IC50 refers to the point on the concentration scale where inhibition reaches its midpoint. A high value points to a need for much substance.

Tested on in one data set: not listed separately
The experiment in a line: Plasma concentration in BALB/c mouse assessed as unbound fraction at 1 mg/kg, iv or 5 mg/kg, po. In kind it is ADME, organism-based.
Conditions: not given
The essentials: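 Unbound fraction measured by equilibrium dialysis in mouse plasma.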
As for `Cn1c(=O)cc(NC(C)(C)c2ncc(C3CC3)cn2)c2cc(Nc3ccnc(Cl)c3C#N)ccc21`, the fraction unbound was determined as 0.013.

Tested on in another data set: not listed separately
Nature of the data set: Permeability of the compound by PAMPA. It counts as ADME. The note with it: read-out: permeability (converted).
`Cc1cnc(C(C)Nc2cc(=O)n(C)c3ccc(Nc4ccnc(Cl)c4C#N)cc23)nc1` (centres undefined): the Papp was 5.6 ×10⁻⁶ cm/s.

Consider `Cc1nnc(C(C)Nc2cc(=O)n(C)c3ccc(Nc4ccnc(Cl)c4C#N)cc23)o1` (centres undefined), for which the Papp was < 0.2 ×10⁻⁶ cm/s.

On to `CC(Nc1cc(=O)n(CC2CC2)c2ccc(Nc3ccnc(Cl)c3C#N)cc12)c1ncccn1` (centres undefined), for which the Papp is 8.5 ×10⁻⁶ cm/s.

As to `Cn1c(=O)cc(NC(C)(C)c2ncccn2)c2cc(Nc3ccnc(Cl)c3C#N)ccc21`, the Papp was 1.8 ×10⁻⁶ cm/s.

As to `CC(Nc1cc(=O)n(C)c2ccc(Nc3ccnc(Cl)c3C#N)cc12)c1ncco1` (centres undefined), the Papp was 1 ×10⁻⁶ cm/s.

As to `Cn1c(=O)cc(NC(C)(C)c2ncc(C3CC3)cn2)c2cc(Nc3ccnc(Cl)c3C#N)ccc21`, the Papp is 35 ×10⁻⁶ cm/s.

`C[C@@H](Nc1cc(=O)n(C)c2ccc(Nc3ccnc(Cl)c3C#N)cc12)c1ncccn1`: the Papp is 0.8 ×10⁻⁶ cm/s.

As to `CC(Nc1cc(=O)n(CC2CCC2)c2ccc(Nc3ccnc(Cl)c3C#N)cc12)c1ncccn1` (centres undefined), the Papp was 21 ×10⁻⁶ cm/s.

As to `CC(Nc1cc(=O)n(C)c2ccc(Nc3ccnc(Cl)c3C#N)cc12)c1ncc(C2CC2)cn1` (centres undefined), the Papp is 14 ×10⁻⁶ cm/s.

On to `CC(Nc1cc(=O)n(C)c2ccc(Nc3ccnc(Cl)c3C#N)cc12)c1ncn(C)n1` (centres undefined), for which the Papp was 1.8 ×10⁻⁶ cm/s.

On to `CNC(=O)C(C)Nc1cc(=O)n(C)c2ccc(Nc3ccnc(Cl)c3C#N)cc12` (centres undefined), for which the Papp is < 0.2 ×10⁻⁶ cm/s.

A further data set addresses B-cell lymphoma 6 protein (Homo sapiens, UniProt P41182). Nature of the data set: Inhibition of BCOR peptide binding to human BCL6 expressed in Escherichia coli measured after 270 mins by BCOR ULight TR-FRET assay.
Conditions: not given
The essentials: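 Biochemical TR-FRET assay with the BTB domain of BCL6 (not full-length protein) and a short corepressor-derived peptide, measuring inhibition of their binding. The result is reported as an IC50.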
On the technique in general: TR-FRET usually uses a lanthanide donor and a delayed reading to cut background.
On to `CNC(=O)COc1cc2cc(Nc3nc(N4CCC(C(=O)N(C)C)CC4)ncc3Cl)cc(OC)c2n(C)c1=O`, for which the IC50 is < 0.03 µM.

Another data set concerns Mus musculus. The experiment in a line: Toxicity in BALB/c mouse at 1 mg/kg, iv or 5 mg/kg, po. In kind it is organism-based. Particulars: in vivo.
For the molecule `Cn1c(=O)cc(NC(C)(C)c2ncc(C3CC3)cn2)c2cc(Nc3ccnc(Cl)c3C#N)ccc21`, the Activity result is “Non-Toxic”.
